# Only some compounds are listed: those with a hit (about 3.3% of all), similar ones and a draw of the others.
# Arrestin-AP2 inh – inhibitors of human beta-arrestin and AP2 interaction; inhibition, % at 10 µM; 0.31% of 340,000 active; AID 504490; FITC-arrestin peptide / GST-AP2 beads, flow cytometry; AP2 beta2 appendage carries R879A mutation;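 active = inhibition above a set limit, near 3 SD of compounds lacking own fluorescence, cut at about 54% in these data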;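 note: plate controls were DMSO wells for no effect and 5 µM unlabelled arrestin peptide for full effect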
#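 System: GST-AP2 R879A glutathione beads | Also added: FITC-arrestin peptide, 50 nM | Times: 12 min plus 1 h, RT | Signal: Bead flow cytometry, FITC channel | Buffer or medium: PBS with 0.05% Tween 20 and 0.1% BSA | Read-out basis: Percent drop in bead-associated FITC signal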
# Lipid droplet – modulators of hepatic lipid droplet formation | AML12 mouse hepatocytes, oleate lipid droplets, BODIPY imaging | inhibition, % at 6.5 µM | 0.4% of 240,000 active | AID 1656;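 active = lipid droplet intensity inhibited by at least 50%, with more than 500 cells counted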
#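 Test system: AML12 hepatocytes (mouse); reagent: oleate loading, 100 µM; dosing: one dose, 6.5 µM compound; incubation: overnight exposure; signal: fluorescence imaging, 20x objective, two fields per well; read-out basis: % inhibition of corrected integrated BODIPY droplet signal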
# m5-HT2A agonist – mouse HTR2A agonism via beta-arrestin recruitment. P35363. CHO-K1 mHTR2A beta-arrestin complementation, luminescence; percent of 30 µM serotonin response. activation, % at 7.6 µM. 0.66% of 360,000 active;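 active = activation above a run cutoff, the mean activation of all tested compounds plus 3 SD, cut at about 14% in these data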;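 note: 0% = plate median of compound wells and 100% = 30 µM serotonin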
# HGIII-sPLA2 inh – Blocks human group III sPLA2 activity | Q9NZ20 | QFRET BODIPY PC-A2 liposome hydrolysis, fluorescence | inhibition, % at 12.2 µM | 0.56% of 370,000 active;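 active = inhibition above mean plus 3 SD of compounds lying within the high and low control bounds, cut at about 19% in these data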;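 note: 0% = median of test compound wells and 100% = no enzyme DMSO wells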
# Target sequence (Q9NZ20 whole entry, looked up): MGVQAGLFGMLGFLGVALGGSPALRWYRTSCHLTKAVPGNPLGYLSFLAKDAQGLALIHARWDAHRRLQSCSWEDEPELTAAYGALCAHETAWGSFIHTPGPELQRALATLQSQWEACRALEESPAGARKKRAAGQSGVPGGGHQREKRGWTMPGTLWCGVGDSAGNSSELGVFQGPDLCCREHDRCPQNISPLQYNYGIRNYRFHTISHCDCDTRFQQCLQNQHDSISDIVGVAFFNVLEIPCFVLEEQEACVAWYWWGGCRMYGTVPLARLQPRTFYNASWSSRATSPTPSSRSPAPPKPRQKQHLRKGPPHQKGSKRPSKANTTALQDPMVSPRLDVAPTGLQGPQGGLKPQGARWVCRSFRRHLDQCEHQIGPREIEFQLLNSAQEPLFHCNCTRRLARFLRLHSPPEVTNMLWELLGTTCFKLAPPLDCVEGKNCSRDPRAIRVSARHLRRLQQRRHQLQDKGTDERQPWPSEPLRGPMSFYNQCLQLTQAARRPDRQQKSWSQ
# PfM18AAP inh-1 – blocks P. falciparum M18 aspartyl aminopeptidase; inhibition, % at 7.35 µM; 1.2% of 290,000 active; recombinant PfM18AAP, H-Glu-NHMec fluorogenic cleavage;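 active = inhibition above the campaign mean inhibition over all tested compounds plus 3 SD, cut at about 28% in these data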;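 note: 0% = plate median of test compound wells and 100% = 2 mM ZnCl2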
# CendR NRP1 mod – NRP-1/CendR interaction modulation; O14786; FAM-RPARPAR peptide binding to NRP-1, fluorescence polarization; inhibition, % at 25 µM; 0.85% of 360,000 active;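 active = inhibition or corrected inhibition above about 18%, plus a signal ratio from 0.5 to 1.5, limit read from the data, passing the limit was not always enough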
# PfM18AAP inh-2 – PfM18AAP inhibition, confirmation; shares compounds with PfM18AAP inh-1; recombinant PfM18AAP, H-Glu-NHMec fluorogenic cleavage; inhibition, % at 7.35 µM; 28% of 2,400 active;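 active = mean inhibition over replicate wells above the hit cutoff set for the earlier primary screen, cut at about 29% in these data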;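 note: 0% = median of test compound wells and 100% = 2 mM ZnCl2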
# CTSL1 counter – counter-screen for PFM18AAP inhibitors: confirmation of human cathepsin L inhibitors. 2,400 tested, under 10 active. purified cathepsin L1, Z-Leu-Arg-MCA fluorescence. shares compounds with PfM18AAP inh-1. inhibition, % at 5.96 µM;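 active = average inhibition across replicates above the hit cutoff set in the earlier primary screen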;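 note: 0% = median of test compound wells and 100% = Z-Phe-Ala-diazomethylketone 1 µM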
# * = called active by the depositor; · = not tested or not shown.
SMILES,Arrestin-AP2 inh,Lipid droplet,m5-HT2A agonist,HGIII-sPLA2 inh,PfM18AAP inh-1,CendR NRP1 mod,PfM18AAP inh-2,CTSL1 counter
CCN(CC)C(=O)CC[C@H]1CC[C@]2(CCCN(C(=O)c3ccco3)C2)O1,·,·,·,6,·,·,·,·
CCCCOc1ccccc1/C=N/NC(=O)CC#N,-4,18,-3,-20,38*,16,-13,-6
Cc1ccc(-c2nnc(SCC(=O)c3ccc(O)c(O)c3)n2-c2ccc(Cl)cc2)cc1,·,·,·,2,·,·,·,·
Cc1cc(NC(=O)CSc2n[nH]c(=O)[nH]c2=O)ccc1Br,-1,6,8,0,-1,0,·,·
CCOC(=O)/C(=C\C=C1/Sc2ccccc2N1CC)C(C)=O,2,-7,-2,-21,45*,135,-20,8
Cc1c(C)n(Cc2ccccc2)c2ncnc(NN)c12,24,-10,-4,2,34*,1,-3,-10
CCN1CCN(C(=S)c2ccc(OC)cc2)CC1,-21,-7,-6,7,45*,6,13,1
COC(=O)C1=C(C)N(C)C(=NCc2cc(OC)c(OC)c(OC)c2)NC1c1cccc(C(F)(F)F)c1 (stereo not given),·,·,·,-18,·,·,·,·
COc1cccc(NC2SC(=O)N(c3ccccc3)C2=O)c1 (stereo not given),0,5,1,0,35*,-2,-53,-3
CC(CC(=O)Nc1ccc2c(c1)c(=O)n(C)n2-c1cccs1)c1ccccc1 (stereo not given),·,·,-8,-1,·,4,·,·
S=C(NCCc1ccccc1)Nc1ccccn1,33,-5,-4,15,25,0,·,·
CCCCOCCCNC(=O)C[C@@H]1C(=O)N(CCc2ccc(Cl)cc2)C2=CCCC[C@]21C(=O)OCC,·,·,·,-20,·,·,·,·
Cc1cc(C(=O)N/N=C/c2ccc(O)c(O)c2O)c(C)n1-c1ccccc1,31,8,-1,18,49*,0,18,-3
Cc1ccc2nc(-c3ccc(NS(C)(=O)=O)cc3)cc(-c3ccccc3)c2c1,19,·,5,-52,5,-9,·,·
O=[N+]([O-])c1ccc(N/N=C/c2ccc(OCc3cccc4ccccc34)cc2)nc1,25,21,6,5,45*,4,-38,2
O=C(O)c1cccc(NC(=S)N/N=C/c2cccc(O)c2)c1,-5,·,1,-3,50*,0,11,5
CC(C)NC(=O)N(C)C[C@H]1OCc2cn(nn2)CCCC(=O)N([C@H](C)CO)C[C@@H]1C,·,·,·,1,·,·,·,·
COC(=O)CN(n1cnnc1)S(=O)(=O)c1ccc(C)cc1,-3,3,4,1,84*,0,79*,-13
COc1cccc(/C=C/C(=O)NNC(=O)c2ccccc2)c1OC,-9,·,-4,-5,·,2,·,·
COc1ccc(-c2n[nH]c(C)c2-c2ccc(Cl)cc2)c(O)c1,6,·,7,-19,-8,1,·,·
COc1ccc(CCNCc2cc(C)n(-c3ccc(OC)cc3)c2C)cc1,13,-32,-7,5,42*,-4,-10,-3
COc1ccc(S(=O)(=O)NC2CCN(C#N)CC2)cc1,·,·,·,-2,·,·,·,·
CC(C)(C)OC(=O)N1CCC[C@@H]1C(=O)N1CCC[C@@H]1C(=O)NCc1ccccc1,·,·,·,6,·,·,·,·
Cc1nc2ccc(S(=O)(=O)NCC(=O)NC(C)c3ccccc3)cc2s1 (stereo not given),14,1,0,6,33*,14,-31,3
Cc1cccc(/C=C/C(=O)c2cc(Br)ccc(=O)c2O)c1,24,1,4,6,49*,-56,-21,4
O=C(CCC(=O)OCC(=O)c1cccc([N+](=O)[O-])c1)NC1CCCCC1,8,16,-1,8,-5,12,·,·
O=C(CSc1nc2ccccc2[nH]1)NN=Cc1ccccc1C(=O)O,·,·,·,11,·,·,·,·
O=C(Cc1ccc([N+](=O)[O-])cc1)N1CCCCCC1,-9,-1,-4,6,2,5,·,·
O=C(NCC1CCCO1)C1CCCN(S(=O)(=O)c2ccc(Br)cc2)C1 (stereo not given),-8,-2,2,-4,32*,-11,-52,-1
O=[N+]([O-])c1cc([N+](=O)[O-])c2nonc2c1Nc1ccccc1O,0,-8,5,2,38*,-12,-2,3

# Screens (PubChem)
